# Measured values: ChEMBL document CHEMBL5724801, “EUbOPEN Chemogenomics Library - Multiplex” (2024)
# Several values for one entry are separate records, joined by “and”; a condition that tells them apart may be missing. Equal entries are not always repeated.
# System: Fibroblast
# Test: Multiplex assay against human fibroblast
# Format: toxicity, cell-based
# Procedure, shortened: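 Four dyes were applied at seeding to live cells: Hoechst33342, BioTracker Green Microtubule Cytoskeleton Dye, MitoTracker Red and Annexin V Alexa Fluor 680. Imaging after compound addition used a CQ1 microscope at 37°C and 5% CO2. CellPathfinder machine-learning gating then sorted cells into Hoechst high-intensity objects or normal cells, normal cells into healthy, pyknosed or fragmented nuclei, and pyknosed cells into mitotic or apoptotic, with tubulin, mitochondrial-mass and membrane-permeability phenotypes given as per cents of healthy-nucleus cells.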
# [1] = 12 h, 1 µM, compound concentration 1 uM
# [2] = 12 h, 10 µM, compound concentration 10 uM
# [3] = 24 h, 1 µM, compound concentration 1 uM
# [4] = 24 h, 10 µM, compound concentration 10 uM
# [5] = 48 h, 1 µM, compound concentration 1 uM
# [6] = 48 h, 10 µM, compound concentration 10 uM
smiles,measurement,setting,value
O=C1CSC(=O)N1C(CCc1ccncc1)COc1ccc(-c2cccc([N+](=O)[O-])c2)cc1 (centres undefined),Population Apoptotic (%),[1],15.94% and 18.18%
same,Population Fragmented Nuclei (%),[1],10.47% and 7.01%
same,Population Healthy Nuclei (%),[1],49.42% and 67.29%
same,Population Hoechst High Intensity Objects (%),[1],0%
same,Population Membrane Permeable-Phenotype (%),[1],7.06% and 9.03%
same,Population Mitochondria Different-Phenotype (%),[1],17.65% and 14.58%
same,Population Mitotic Cells (%),[1],84.06% and 81.82%
same,Population Normal (%),[1],100%
same,Population Pyknosed Nuclei (%),[1],40.12% and 25.7%
same,Population Tubulin-Different-Phenotype (%),[1],45.88% and 47.22%
same,Total Cell Count,[1],172 and 214
same,Population Apoptotic (%),[2],20.34% and 45%
same,Population Fragmented Nuclei (%),[2],16.2% and 9.55%
same,Population Healthy Nuclei (%),[2],42.25% and 60.3%
same,Population Hoechst High Intensity Objects (%),[2],0%
same,Population Membrane Permeable-Phenotype (%),[2],16.67% and 33.33%
same,Population Mitochondria Different-Phenotype (%),[2],43.33% and 52.5%
same,Population Mitotic Cells (%),[2],79.66% and 55%
same,Population Normal (%),[2],100%
same,Population Pyknosed Nuclei (%),[2],41.55% and 30.15%
same,Population Tubulin-Different-Phenotype (%),[2],71.67% and 99.17%
same,Total Cell Count,[2],142 and 199
same,Population Apoptotic (%),[3],12.82% and 22.22%
same,Population Fragmented Nuclei (%),[3],15.38% and 8.89%
same,Population Healthy Nuclei (%),[3],63.19% and 75.11%
same,Population Hoechst High Intensity Objects (%),[3],0%
same,Population Membrane Permeable-Phenotype (%),[3],5.22% and 7.69%
same,Population Mitochondria Different-Phenotype (%),[3],13.04% and 14.79%
same,Population Mitotic Cells (%),[3],87.18% and 77.78%
same,Population Normal (%),[3],100%
same,Population Pyknosed Nuclei (%),[3],21.43% and 16%
same,Population Tubulin-Different-Phenotype (%),[3],32.17% and 39.05%
same,Total Cell Count,[3],182 and 225
same,Population Apoptotic (%),[4],30.56% and 30.23%
same,Population Fragmented Nuclei (%),[4],18.75% and 10.08%
same,Population Healthy Nuclei (%),[4],56.25% and 71.85%
same,Population Hoechst High Intensity Objects (%),[4],0%
same,Population Membrane Permeable-Phenotype (%),[4],9.88% and 12.87%
same,Population Mitochondria Different-Phenotype (%),[4],43.21% and 52.05%
same,Population Mitotic Cells (%),[4],69.44% and 69.77%
same,Population Normal (%),[4],100%
same,Population Pyknosed Nuclei (%),[4],25% and 18.07%
same,Population Tubulin-Different-Phenotype (%),[4],86.42% and 97.08%
same,Total Cell Count,[4],144 and 238
same,Population Apoptotic (%),[5],21.43% and 21.21%
same,Population Fragmented Nuclei (%),[5],11.27% and 8.23%
same,Population Healthy Nuclei (%),[5],81.86% and 77.49%
same,Population Hoechst High Intensity Objects (%),[5],0%
same,Population Membrane Permeable-Phenotype (%),[5],1.2% and 3.91%
same,Population Mitochondria Different-Phenotype (%),[5],16.17% and 5.59%
same,Population Mitotic Cells (%),[5],78.57% and 78.79%
same,Population Normal (%),[5],100%
same,Population Pyknosed Nuclei (%),[5],6.86% and 14.29%
same,Population Tubulin-Different-Phenotype (%),[5],25.75% and 37.99%
same,Total Cell Count,[5],204 and 231
same,Population Fragmented Nuclei (%),[6],15.87% and 12.5%
same,Population Healthy Nuclei (%),[6],73.02% and 80.83%
same,Population Hoechst High Intensity Objects (%),[6],0%
same,Population Membrane Permeable-Phenotype (%),[6],13.04% and 19.07%
same,Population Mitochondria Different-Phenotype (%),[6],35.51% and 19.59%
same,Population Mitotic Cells (%),[6],61.9% and 87.5%
same,Population Normal (%),[6],100%
same,Population Pyknosed Nuclei (%),[6],11.11% and 6.67%
same,Population Tubulin-Different-Phenotype (%),[6],84.06% and 98.45%
same,Total Cell Count,[6],189 and 240
CC(=O)Nc1cccc2c1c(Sc1ccc(Cl)cc1)c(C)n2CC(=O)O [AZD1981],Population Apoptotic (%),[1],27% and 37%
same,Population Fragmented Nuclei (%),[1],18% and 31%
same,Population Healthy Nuclei (%),[1],61% and 47%
same,Population Hoechst High Intensity Objects (%),[1],1% and 3%
same,Population Mitochondria Different-Phenotype (%),[1],9% and 7%
same,Population Mitotic Cells (%),[1],72% and 62%
same,Population Normal (%),[1],98% and 96%
same,Population Pyknosed Nuclei (%),[1],19% and 21%
same,Population Tubulin-Different-Phenotype (%),[1],33% and 55%
same,Total Cell Count,[1],173 and 118
same,Population Apoptotic (%),[2],40% and 33%
same,Population Fragmented Nuclei (%),[2],16% and 35%
same,Population Healthy Nuclei (%),[2],64% and 42%
same,Population Hoechst High Intensity Objects (%),[2],3% and 4%
same,Population Membrane Permeable-Phenotype (%),[2],2% and 8%
same,Population Mitochondria Different-Phenotype (%),[2],3% and 0%
same,Population Mitotic Cells (%),[2],60% and 66%
same,Population Normal (%),[2],96% and 95%
same,Population Pyknosed Nuclei (%),[2],19% and 22%
same,Population Tubulin-Different-Phenotype (%),[2],24% and 35%
same,Total Cell Count,[2],133 and 112
same,Population Apoptotic (%),[3],53% and 36%
same,Population Fragmented Nuclei (%),[3],19% and 30%
same,Population Healthy Nuclei (%),[3],63% and 53%
same,Population Hoechst High Intensity Objects (%),[3],6% and 3%
same,Population Membrane Permeable-Phenotype (%),[3],2% and 7%
same,Population Mitochondria Different-Phenotype (%),[3],2% and 7%
same,Population Mitotic Cells (%),[3],46% and 63%
same,Population Normal (%),[3],93% and 96%
same,Population Pyknosed Nuclei (%),[3],16% and 15%
same,Population Tubulin-Different-Phenotype (%),[3],28% and 53%
same,Total Cell Count,[3],168 and 128
same,Population Apoptotic (%),[4],41% and 55%
same,Population Fragmented Nuclei (%),[4],13% and 36%
same,Population Healthy Nuclei (%),[4],68% and 43%
same,Population Hoechst High Intensity Objects (%),[4],4% and 6%
same,Population Mitochondria Different-Phenotype (%),[4],5% and 0%
same,Population Mitotic Cells (%),[4],58% and 45%
same,Population Normal (%),[4],95% and 93%
same,Population Pyknosed Nuclei (%),[4],18% and 20%
same,Population Tubulin-Different-Phenotype (%),[4],17% and 40%
same,Total Cell Count,[4],135 and 104
same,Population Apoptotic (%),[5],54% and 57%
same,Population Fragmented Nuclei (%),[5],23% and 34%
same,Population Healthy Nuclei (%),[5],61% and 54%
same,Population Hoechst High Intensity Objects (%),[5],6% and 3%
same,Population Membrane Permeable-Phenotype (%),[5],1% and 8%
same,Population Mitochondria Different-Phenotype (%),[5],6% and 2%
same,Population Mitotic Cells (%),[5],45% and 42%
same,Population Normal (%),[5],93% and 96%
same,Population Pyknosed Nuclei (%),[5],15% and 11%
same,Population Tubulin-Different-Phenotype (%),[5],33% and 52%
same,Total Cell Count,[5],171 and 129
same,Population Apoptotic (%),[6],64% and 40%
same,Population Fragmented Nuclei (%),[6],21% and 43%
same,Population Healthy Nuclei (%),[6],64% and 42%
same,Population Hoechst High Intensity Objects (%),[6],4%
same,Population Membrane Permeable-Phenotype (%),[6],0% and 11%
same,Population Mitochondria Different-Phenotype (%),[6],2% and 0%
same,Population Mitotic Cells (%),[6],35% and 60%
same,Population Normal (%),[6],95%
same,Population Pyknosed Nuclei (%),[6],13% and 15%
same,Population Tubulin-Different-Phenotype (%),[6],25% and 54%
same,Total Cell Count,[6],134 and 105
